Values after ≈ are worked out from the molar mass of the structure shown. Read-outs that look alike come from different tables or passages of the source. Marks after values point to notes of the source that are not given here.
Legend:
E. coli C291-b1 = assay: MIC, E. coli C291-b1; type: cell-based
A. baumanii ATCC9955 = assay: MIC, A. baumanii ATCC9955; type: cell-based
Klebisiella spp. = assay: MIC, Klebisiella spp.; type: cell-based
[1] = tested on: P. aeruginosa T15464 (MDR); assay: MIC, P. aeruginosa T15464; type: cell-based
S. typhimurium SL1344 = assay: MIC, S. typhimurium SL1344; type: cell-based
K. pneumoniae BARB 105 = assay: MIC, K. pneumoniae BARB 105; type: cell-based
H+-ATPase = H+-ATPase (Escherichia coli, UniProt P0ABB0+P0ABB4); assay: In vitro ATPase activity, H+-ATPase; type: biochemical; settings: read-out: ATPase activity IC50
E. coli NR698 = assay: Bacteriostatic effect; type: cell-based; settings: Addition None
[2] = tested on: Shigella flexneri ATCC12022; assay: Bacteriostatic effect; type: cell-based
Procedure, shortened: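 Broth microdilution per CLSI guidelines: LB with 0.2% glucose, exponential-phase cells (OD600 ≈ 0.5), 2% DMSO final. Permeabilizer, where added, was PMBN 25 μg/mL or NAB7061 4 μg/mL. Incubated 24 h at 37 °C with shaking at 250 rpm. Run in triplicate in three separate experiments. MIC is the lowest concentration with no growth.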

E. coli MC4100 = assay: Bacteriostatic effect; type: cell-based
SpuB ATPase = SpuB ATPase (Pseudomonas aeruginosa, UniProt Q9I6J3); assay: In vitro ATPase activity, SpuB; type: biochemical; settings: read-out: ATPase activity IC50
PaSecA = PaSecA (Pseudomonas aeruginosa, UniProt Q9LCT3); settings: read-out: Protein translocation IC50; PaSecA-liposomes; published RB; cited from earlier work
[3] = E. coli C291-b1, NAB7061 4 μg/mL
[4] = A. baumanii ATCC9955, NAB7061 4 μg/mL
[5] = A. baumanii ATCC9955, PMBN 25 μg/mL
[6] = Acinetobacter baumannii, ATCC9955
[7] = Klebisiella spp., Addition None
[8] = Klebisiella spp., NAB7061 4 μg/mL
[9] = P. aeruginosa T15464 (MDR), NAB7061 4 μg/mL
[10] = P. aeruginosa T15464 (MDR), PMBN 3 μg/mL
[11] = Pseudomonas aeruginosa, read-out: MIC100
[12] = S. typhimurium SL1344, NAB7061 4 μg/mL
[13] = S. typhimurium SL1344, PMBN 25 μg/mL
[14] = Salmonella enterica, TYPHIMURIUM
[15] = K. pneumoniae BARB 105, NAB7061 4 μg/mL
[16] = K. pneumoniae BARB 105, PMBN 25 μg/mL
[17] = Klebisiella spp., PMBN 25 μg/mL

PaSecA, sequence (Q9LCT3 whole entry): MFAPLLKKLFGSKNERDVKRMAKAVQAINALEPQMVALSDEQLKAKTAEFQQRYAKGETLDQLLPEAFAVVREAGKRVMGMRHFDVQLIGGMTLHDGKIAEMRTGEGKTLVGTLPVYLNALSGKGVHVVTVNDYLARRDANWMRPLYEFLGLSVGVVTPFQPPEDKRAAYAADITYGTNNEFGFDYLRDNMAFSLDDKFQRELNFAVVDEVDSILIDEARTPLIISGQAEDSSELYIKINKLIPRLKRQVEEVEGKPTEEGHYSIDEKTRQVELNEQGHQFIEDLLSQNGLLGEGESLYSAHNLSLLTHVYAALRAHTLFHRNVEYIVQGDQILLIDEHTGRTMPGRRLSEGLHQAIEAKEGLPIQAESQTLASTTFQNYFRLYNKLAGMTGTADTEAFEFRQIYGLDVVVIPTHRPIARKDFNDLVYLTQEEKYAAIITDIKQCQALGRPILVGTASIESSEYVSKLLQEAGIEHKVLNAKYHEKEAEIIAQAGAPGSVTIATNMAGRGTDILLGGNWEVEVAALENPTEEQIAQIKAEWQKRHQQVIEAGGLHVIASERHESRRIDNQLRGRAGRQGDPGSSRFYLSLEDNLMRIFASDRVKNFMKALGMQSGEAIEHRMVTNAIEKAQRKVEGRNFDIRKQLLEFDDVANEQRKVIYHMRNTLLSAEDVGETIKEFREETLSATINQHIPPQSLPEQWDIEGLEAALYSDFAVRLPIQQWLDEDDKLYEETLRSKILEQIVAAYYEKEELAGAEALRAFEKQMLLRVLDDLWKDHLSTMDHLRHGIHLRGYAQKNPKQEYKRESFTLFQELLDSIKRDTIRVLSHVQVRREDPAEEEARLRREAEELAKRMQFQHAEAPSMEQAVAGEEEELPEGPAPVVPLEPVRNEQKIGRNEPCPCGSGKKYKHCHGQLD
H+-ATPase, sequence (P0ABB0 whole entry): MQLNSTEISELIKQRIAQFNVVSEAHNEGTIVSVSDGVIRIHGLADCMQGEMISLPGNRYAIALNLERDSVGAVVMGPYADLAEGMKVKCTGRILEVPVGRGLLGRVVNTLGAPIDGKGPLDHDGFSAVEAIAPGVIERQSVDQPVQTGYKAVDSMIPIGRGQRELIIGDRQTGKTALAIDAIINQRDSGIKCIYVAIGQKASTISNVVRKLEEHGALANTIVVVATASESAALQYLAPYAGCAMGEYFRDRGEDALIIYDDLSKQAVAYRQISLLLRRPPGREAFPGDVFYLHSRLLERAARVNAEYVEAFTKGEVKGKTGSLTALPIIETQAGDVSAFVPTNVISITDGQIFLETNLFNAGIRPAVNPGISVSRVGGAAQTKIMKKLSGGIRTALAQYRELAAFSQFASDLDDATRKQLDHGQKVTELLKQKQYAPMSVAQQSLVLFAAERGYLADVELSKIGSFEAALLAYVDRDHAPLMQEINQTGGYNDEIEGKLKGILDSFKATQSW
H+-ATPase, sequence (P0ABB4 2-460): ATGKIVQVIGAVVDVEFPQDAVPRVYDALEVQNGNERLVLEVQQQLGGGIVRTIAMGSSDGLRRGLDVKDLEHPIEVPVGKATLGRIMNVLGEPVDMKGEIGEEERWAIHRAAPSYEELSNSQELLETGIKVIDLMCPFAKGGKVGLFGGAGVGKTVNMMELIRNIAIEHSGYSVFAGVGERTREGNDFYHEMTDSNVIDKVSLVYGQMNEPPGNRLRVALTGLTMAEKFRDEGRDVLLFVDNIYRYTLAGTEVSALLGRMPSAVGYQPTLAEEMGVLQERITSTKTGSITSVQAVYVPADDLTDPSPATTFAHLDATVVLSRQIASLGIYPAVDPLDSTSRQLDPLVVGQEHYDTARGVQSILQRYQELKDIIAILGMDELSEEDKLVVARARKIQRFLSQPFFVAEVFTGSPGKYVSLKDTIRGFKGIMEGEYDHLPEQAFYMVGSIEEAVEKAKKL
H+-ATPase, sequence (P0ABA6 whole entry, further chain): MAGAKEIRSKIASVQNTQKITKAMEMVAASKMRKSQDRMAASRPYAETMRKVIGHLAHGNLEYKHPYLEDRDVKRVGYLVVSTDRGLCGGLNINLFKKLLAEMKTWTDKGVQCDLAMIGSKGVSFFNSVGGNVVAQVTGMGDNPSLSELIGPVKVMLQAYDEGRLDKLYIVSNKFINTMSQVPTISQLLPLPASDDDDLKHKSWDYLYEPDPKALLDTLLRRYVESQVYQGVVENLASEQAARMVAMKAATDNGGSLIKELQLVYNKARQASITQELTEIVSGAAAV

| MIC [1, 11] [µg/mL] | SMILES | MIC (E. coli C291-b1; [3]) | MIC (E. coli C291-b1; E. coli C291-b1, PMBN 25 μg/mL) | MIC (A. baumanii ATCC9955; [4]) | MIC (A. baumanii ATCC9955; [5]) | MIC (A. baumanii ATCC9955; [6]) [µg/mL] | MIC (Klebisiella spp.; [7]) | MIC (Klebisiella spp.; [8]) | MIC [1, 9] | MIC [1, 10] | MIC (S. typhimurium SL1344; [12]) [µg/mL] | MIC (S. typhimurium SL1344; [13]) [µg/mL] | MIC (S. typhimurium SL1344; [14]) [µg/mL] | MIC (K. pneumoniae BARB 105; [15]) | MIC (K. pneumoniae BARB 105; [16]) | MIC (Klebisiella spp.; [17]) | also measured |
| --- | --- | --- | --- | --- | --- | --- | --- | --- | --- | --- | --- | --- | --- | --- | --- | --- | --- |
| > 1000 | CC1(C)S[C@@H]2[C@H](NC(=O)C(C(=O)O)c3ccccc3)C(=O)N2[C@H]1C(=O)O (stereo partly shown) [Carbenicillin] | >1,000 μg/mL | >1,000 μg/mL | >1,000 μg/mL | >1,000 μg/mL | > 1000 | >1,250 μg/mL | >1,250 μg/mL | >1,000 μg/mL | >1,000 μg/mL | >500 | >500 | > 500 | >1,000 μg/mL | >1,000 μg/mL |  | MIC (E. coli C291-b1; Escherichia coli, C291B1): > 1000 µg/mL; MIC (Klebisiella spp.): > 1250 µg/mL; MIC ([1]; Pseudomonas aeruginosa): > 1000 µg/mL; MIC (K. pneumoniae BARB 105; Klebsiella pneumoniae, BARB105): > 1000 µg/mL |
|  | O=C1OC2(c3cc(I)c(O)c(I)c3Oc3c2cc(I)c(O)c3I)c2c(Cl)c(Cl)c(Cl)c(Cl)c21 [RB, Rose Bengal] | >254 ^* μg/mL | 3.2 µg/mL (≈ 3.29 µM) | 127.2 µg/mL (≈ 131 µM) | 80.6 µg/mL (≈ 82.8 µM) |  | >1,272 ^* μg/mL | >254 ^* μg/mL | 3.2 µg/mL (≈ 3.29 µM) | 0.4 µg/mL (≈ 0.411 µM) | 254 (≈ 261 µM) | 17 (≈ 17.5 µM) |  | >254 ^* μg/mL | 25.4 µg/mL (≈ 26.1 µM) | >254 ^* μg/mL | MIC (E. coli C291-b1; E. coli C291-b1, Addition None): >1,272 ^* μg/mL; IC50 (H+-ATPase): 60 µM; MIC (A. baumanii ATCC9955; A. baumanii ATCC9955, Addition None): >1,272 ^* μg/mL; MIC (E. coli NR698): 4.5 µg/mL (≈ 4.62 µM); MIC ([2]; Shigella flexneri ATCC12022, NAB7061 4 μg/mL): 1.6 µg/mL (≈ 1.64 µM); MIC ([2]; Shigella flexneri ATCC12022, PMBN 25 μg/mL): 7.5 µg/mL (≈ 7.7 µM); MIC (E. coli MC4100; E. coli MC4100, Addition None): >1,272 ^* μg/mL; MIC (E. coli MC4100; E. coli MC4100, NAB7061 4 μg/mL): 2.0 µg/mL (≈ 2.05 µM); MIC (E. coli MC4100; E. coli MC4100, PMBN 25 μg/mL): 15.9 µg/mL (≈ 16.3 µM); MIC ([1]; P. aeruginosa T15464 (MDR), Addition None): >1,272 ^* μg/mL; MIC (S. typhimurium SL1344; S. typhimurium SL1344, Addition None): >1,272 ^* μg/mL; IC50 (SpuB ATPase): > 200 µM; MIC (K. pneumoniae BARB 105; K. pneumoniae BARB 105, Addition None): >1,272 ^* μg/mL; IC50 (PaSecA): 1 µM |
|  | CN[C@H](CC(C)C)C(=O)N[C@H]1C(=O)N[C@@H](CC(N)=O)C(=O)N[C@H]2C(=O)N[C@H]3C(=O)N[C@H](C(=O)N[C@H](C(=O)O)c4cc(O)cc(O)c4-c4cc3ccc4O)[C@H](O)c3ccc(c(Cl)c3)Oc3cc2cc(c3O[C@@H]2O[C@H](CO)[C@@H](O)[C@H](O)[C@H]2O[C@H]2C[C@](C)(N)[C@H](O)[C@H](C)O2)Oc2ccc(cc2Cl)[C@H]1O [Vancomycin] |  |  | 250 µg/mL (≈ 173 µM) | 250 µg/mL (≈ 173 µM) | 250 (≈ 173 µM) | 1000 µg/mL (≈ 690 µM) | 250 µg/mL (≈ 173 µM) |  |  | >250 |  | > 250 |  |  | 250 µg/mL (≈ 173 µM) | MIC (E. coli C291-b1; Escherichia coli, C291B1, E. coli C291-b1, Addition None): > 250 µg/mL; MIC (E. coli C291-b1; Escherichia coli, C291B1, E. coli C291-b1, NAB7061 4 μg/mL): 125 µg/mL (≈ 86.3 µM); MIC (E. coli C291-b1; Escherichia coli, C291B1, E. coli C291-b1, PMBN 25 μg/mL): 31 µg/mL (≈ 21.4 µM); MIC ([2]; Shigella flexneri, ATCC12022, Shigella flexneri ATCC12022, Addition None): > 250 µg/mL; MIC ([2]; Shigella flexneri, ATCC12022, Shigella flexneri ATCC12022, NAB7061 4 μg/mL): 250 µg/mL (≈ 173 µM); MIC ([2]; Shigella flexneri, ATCC12022, Shigella flexneri ATCC12022, PMBN 25 μg/mL): 62.5 µg/mL (≈ 43.1 µM); MIC (E. coli MC4100; Escherichia coli, MC4100, E. coli MC4100, Addition None): 250 µg/mL (≈ 173 µM); MIC (E. coli MC4100; Escherichia coli, MC4100, E. coli MC4100, PMBN 25 μg/mL): 31.3 µg/mL (≈ 21.6 µM); MIC ([1]; Pseudomonas aeruginosa, P. aeruginosa T15464 (MDR), Addition None): > 1000 µg/mL; MIC ([1]; Pseudomonas aeruginosa, P. aeruginosa T15464 (MDR), NAB7061 4 μg/mL): > 1000 µg/mL; MIC ([1]; Pseudomonas aeruginosa, P. aeruginosa T15464 (MDR), PMBN 3 μg/mL): 31 µg/mL (≈ 21.4 µM); MIC ([1]; Pseudomonas aeruginosa, read-out: MIC100, clinical MDR P. aeruginosa strain T15464): > 1000 µg/mL; MIC (K. pneumoniae BARB 105; Klebsiella pneumoniae, BARB105, K. pneumoniae BARB 105, Addition None): > 1000 µg/mL; MIC (K. pneumoniae BARB 105; Klebsiella pneumoniae, BARB105, K. pneumoniae BARB 105, NAB7061 4 μg/mL): 1000 µg/mL (≈ 690 µM); MIC (K. pneumoniae BARB 105; Klebsiella pneumoniae, BARB105, K. pneumoniae BARB 105, PMBN 25 μg/mL): 500 µg/mL (≈ 345 µM) |
| > 1000 | CC[C@H]1OC(=O)[C@H](C)[C@@H](O[C@H]2C[C@@](C)(OC)[C@@H](O)[C@H](C)O2)[C@H](C)[C@@H](O[C@@H]2O[C@H](C)C[C@H](N(C)C)[C@H]2O)[C@](C)(O)C[C@@H](C)C(=O)[C@H](C)[C@@H](O)[C@]1(C)O [erythromycin] |  |  |  |  |  |  |  |  |  |  |  |  |  |  |  |  |
